Published values of several laboratories.
Compare with care: the assays were run in different laboratories.
Sample: Caco-2

O=C(Nc1ccc(OC(F)(F)F)cc1)N[C@H]1CC[C@H](Oc2ccc(C(=O)O)cc2)CC1 gave an efflux ratio of 0.98.
COCC(=O)N1CCC[C@H](C(=O)NCc2nc(-c3ccccc3)cs2)C1 has an efflux ratio of 1.
C[C@H]1O[C@@H](O[C@H]2[C@@H](O)C[C@H](O[C@H]3[C@@H](O)C[C@H](O[C@H]4CC[C@@]5(C)[C@H](CC[C@@H]6[C@@H]5C[C@@H](O)[C@]5(C)[C@@H](C7=CC(=O)OC7)CC[C@]65O)C4)O[C@@H]3C)O[C@@H]2C)C[C@H](O)[C@@H]1O gave an efflux ratio of 28.3 (10 µM, 2 h).
The efflux ratio of O=C(NCc1nc(-c2ccc(C(F)(F)F)cc2)cs1)[C@H]1CCCN(C(=O)COCCN2CCCCC2)C1 is reported as 27.
With O=c1c(O[C@@H]2O[C@H](CO)[C@H](O)[C@H](O)[C@H]2O)c(-c2ccc(O)c(O)c2)oc2cc(O)cc(O)c12 the efflux ratio was 1.56 (200 µg/mL).
With CCCCCCOC(=O)NC(=N)c1ccc(NCc2nc3cc(C(=O)N(CCC(=O)OCC)c4ccccn4)ccc3n2C)cc1 the efflux ratio was 510 (5 µM, 2 h).
The efflux ratio of Cc1ncc(Cl)cc1NCc1ccc(C(=O)N[C@@H](CC2CCCC2)C(=O)NC2CC2)s1 is reported as 41 (5 µM, 2 h, pH 7.4).
The efflux ratio of N#Cc1ccc(C[C@H](Nc2c(Nc3ccc(Br)cc3)c(=O)c2=O)C(=O)N2CCc3ccccc32)cc1 is reported as over 20 (100 µM, 2 h).
O=C(NCc1nc(-c2ccc(C(F)(F)F)cc2)cs1)[C@H]1CCCN(C(=O)COCCN2CCCC2)C1 has an efflux ratio of 46.
N#Cc1ccc(C[C@H](Nc2nnc(-c3ccc(F)cc3)o2)C(=O)N2CCc3ccccc32)cc1 gave an efflux ratio of 3.8 (100 µM, 2 h).
Cc1ccc(N(c2ccc(NC(=O)CN(C)c3ccccc3N3CCCC3=O)cc2)C(C)C)cc1 gave an efflux ratio of 2.3.
The efflux ratio of NCCOCC(=O)N1CCC[C@H](C(=O)NCc2nc(-c3ccc(C(F)(F)F)cc3)cs2)C1 is reported as 120.
For CC[C@]1(O)C[C@@H]2CN(CCc3c([nH]c4ccccc34)[C@@](C(=O)OC)(c3cc4c(cc3OC)N(C)[C@H]3[C@@](O)(C(=O)OC)[C@H](OC(C)=O)[C@]5(CC)C=CCN6CC[C@]43[C@@H]65)C2)C1, the efflux ratio was 13.5 (10 µM, 2 h).
With O=c1cc(-c2ccc(O)cc2)oc2c([C@@H]3O[C@H](CO)[C@@H](O)[C@H](O)[C@H]3O)c(O)cc(O)c12 the efflux ratio was 1.28 (200 µg/mL).
